# Results as given in ChEMBL document CHEMBL1799977, “Discovery of MK-0952, a selective PDE4 inhibitor for the treatment of long-term memory loss and mild cognitive impairment” (Bioorg Med Chem Lett, 2010).
# pIC50: −log10 of the molar value. The source made the active and inactive calls. No cut-off for these calls is given here.
# Columns and labels:
# [1] = Ratio IC50 for PDE4 activity in human whole blood to IC50 for PDE4; type: tissue-based
# Method in brief: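 Ratio of two IC50s. The numerator is from human whole blood stimulated with LPS, read as inhibition of TNF-α release. The denominator (PDE4QT) is the mean of the IC50s on the PDE4A, B and D catalytic domains. These were expressed as GST constructs in Sf9 cells by baculovirus. Each IC50 is the average of at least two experiments.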
# Rattus norvegicus [2] = species on record: Rattus norvegicus; assay: Cognitive enhancing effect in Lister rat assessed as change in escape latency pretreated before sample phase by water maze delayed matching to position test; type: functional; conditions: read-out: MED
# Method in brief: (§1)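 Rats in a water maze with the platform moved daily, four 60 s trials per day over five days. Oral dosing in 0.5% methocel, 90 or 30 min before the sample trial. Savings score = escape latency difference between trials 1 and 2 over a 4 h delay. n = 10; Newman–Keuls test.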
# Plasma [3] = assay: Drug level in plasma of Lister rat during conditional taste aversion test; type: ADME, cell-free
# Method in brief: (§2)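 Male hooded Lister rats in the conditioned taste aversion test given oral compound in 0.5% methocel. Plasma and whole brain levels were measured on the tested animals 90 min post-dosing.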
# Brain [4] = assay: Drug level in brain of Lister rat during conditional taste aversion test; type: ADME, tissue-based; conditions: in vivo, read-out: Drug uptake; method in brief: as §2
# [5] = target: 3',5'-cyclic-AMP phosphodiesterase 4A (Homo sapiens, UniProt P27815); assay: Inhibition of PDE4A; conditions: pooled result: one value given for 3 cell lines, strains, targets or settings
# Method in brief: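 Catalytic domains of PDE4A, B and D expressed as GST constructs in SF9 cells (baculovirus). IC50s are averages of at least two experiments.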
# Phosphodiesterase 4 = Phosphodiesterase 4 (Homo sapiens, UniProt P27815+Q08499+Q07343+Q08493); assay: Inhibition of PDE4 activity in human whole blood assessed as inhibition of LPS-induced TNF-alpha release
# [6] = Inhibition of PDE4 activity in rat whole blood assessed as inhibition of LPS-induced TNF-alpha release; type: tissue-based
# Cytochrome P450 2C9 [7] = target: T1, Cytochrome P450 2C9 (Homo sapiens, UniProt P11712); assay: Competitive inhibition of CYP2C9; type: ADME
# Rattus norvegicus [8] = species on record: Rattus norvegicus; assay: Induction of adverse effect in Lister rat assessed as induction of malaise by conditional taste aversion test; type: organism-based; conditions: in vivo
# Method in brief: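 Singly housed male hooded Lister rats, water-deprived 22.5 h/day. On two conditioning days they had 20 min access to 0.1% saccharin, then received oral compound in 0.5% methocel, vehicle, or LiCl 30 mg/kg ip. Consumption on test day was compared with baseline (n = 6–8; Dunnett's test).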
# Brain [9] = assay: Drug level in brain of Lister rat during water maze delayed matching to position test; conditions: in vivo, read-out: Drug uptake
# Plasma [10] = assay: Drug level in plasma of Lister rat during water maze delayed matching to position test
# Rattus norvegicus [11] = species on record: Rattus norvegicus; assay: Cognitive enhancing effect in Lister rat assessed as change in escape latency pretreated 30 mins before sample phase by water maze delayed matching to position test; type: functional; conditions: read-out: MED; method in brief: as §1
# Rattus norvegicus [12] = assay: Cognitive enhancing effect in Lister rat assessed as recognition of novel object at 0.1 mg/kg, po pretreated 90 mins before sample phase by novel object recognition test; type: functional, organism-based; set-up: dose 0.1 mg/kg
# Method in brief: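 Novel object recognition in rats. Oral dosing in 0.5% methocel 90 min before the sample trial, which ended at 25 s of exploration or 3 min. Choice trial followed with a familiar and a novel object. d2 score = (novel − familiar)/total exploration. n = 21–24; Newman–Keuls test.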
# Rattus norvegicus [13] = species on record: Rattus norvegicus; assay: Ratio MED for cognitive enhancing effect in lister rat during water maze delayed matching to position test to MED for adverse effect in lister rat during conditional taste aversion test; type: functional
# Method in brief: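 Therapeutic window as water maze MED over CTA MED. Water maze: rats dosed orally daily in 0.5% methocel before sample trial, 0.01–3.0 mg/kg, n = 10; four 60 s trials/day, 4 h inter-trial delay, savings score. CTA: water-deprived male hooded Lister rats, 20 min 0.1% saccharin on two conditioning days, oral dose immediately after; LiCl 30.0 mg/kg ip control; test-day intake.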
# [14] = Inhibition of PDE4 activity in rhesus monkey whole blood assessed as inhibition of LPS-induced TNF-alpha release; type: tissue-based; conditions: Macaca mulatta
# [15] = Inhibition of PDE4 activity in squirrel monkey whole blood assessed as inhibition of LPS-induced TNF-alpha release; type: tissue-based; conditions: Saimiri
# [16] = Oral bioavailability in rat at 10 mg/kg; type: ADME, organism-based; conditions: in vivo
# [17] = Clearance in rat at 10 mg/kg, po or 3 mg/kg, iv; type: ADME, organism-based; conditions: in vivo
# [18] = Half life in rat at 10 mg/kg, po or 3 mg/kg, iv; type: ADME, organism-based; conditions: in vivo
# [19] = Oral bioavailability in squirrel monkey at 10 mg/kg; type: ADME, organism-based; conditions: saimiri, in vivo
# [20] = Clearance in squirrel monkey at 10 mg/kg, po or 1 mg/kg, iv; type: ADME, organism-based; conditions: saimiri, in vivo
# [21] = Half life in squirrel monkey at 10 mg/kg, po or 1 mg/kg, iv; type: ADME, organism-based; conditions: saimiri, in vivo
# [22] = Oral bioavailability in rhesus monkey at 10 mg/kg; type: ADME, organism-based, Macaca mulatta; conditions: in vivo
# [23] = Clearance in rhesus monkey at 10 mg/kg, po or 1 mg/kg, iv; type: ADME, organism-based, Macaca mulatta; conditions: in vivo
# [24] = Half life in rhesus monkey at 10 mg/kg, po or 1 mg/kg, iv; type: ADME, organism-based, Macaca mulatta; conditions: in vivo
# [25] = Oral bioavailability in dog at 3 mg/kg; type: ADME, organism-based, Canis lupus familiaris; conditions: in vivo
# [26] = Clearance in dog at 3 mg/kg, po or 1 mg/kg, iv; type: ADME, organism-based, Canis lupus familiaris; conditions: in vivo
# [27] = Half life in dog at 3 mg/kg, po or 1 mg/kg, iv; type: ADME, organism-based, Canis lupus familiaris; conditions: in vivo
# [28] = Metabolic stability in human hepatocytes assessed as compound metabolism level; type: ADME, cell-based, Hepatocyte; conditions: read-out: Activity
# [29] = Metabolic stability in male rat hepatocytes assessed as compound metabolism level; type: ADME, cell-based, Hepatocyte; conditions: read-out: Activity
# [30] = Metabolic stability in female rat hepatocytes assessed as compound metabolism level; type: ADME, cell-based, Hepatocyte; conditions: read-out: Activity
# [31] = Metabolic stability in rhesus monkey hepatocytes assessed as compound metabolism level; type: ADME, cell-based, Macaca mulatta, Hepatocyte; conditions: read-out: Activity
# [32] = Metabolic stability in dog hepatocytes assessed as compound metabolism level; type: ADME, cell-based, Canis lupus familiaris, Hepatocyte; conditions: read-out: Activity
# [33] = Drug excretion in bile cannulated male rat assessed as excretion of parent compound in bile at 3 mg/kg, iv using [3H]-labeled compound measured after 8 hrs; type: ADME, organism-based; set-up: dose 3 mg/kg, route intravenous; conditions: in vivo
# Method in brief: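 Permanently bile-cannulated male rats dosed iv with tritiated compound (3 mg/kg, 100 μCi/kg); bile collected 0–8 h and parent expressed as % of total radioactivity.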
# Rattus norvegicus [34] = species on record: Rattus norvegicus; assay: Cognitive enhancing effect in Lister rat assessed as change in escape latency pretreated 90 mins before sample phase by water maze delayed matching to position test; type: functional; conditions: read-out: MED; method in brief: as §1
# Cytochrome P450 2C9 [35] = target: T1, Cytochrome P450 2C9; assay: Inhibition of human CYP2C9; type: ADME
# CYP3A = CYP3A (Homo sapiens, UniProt P08684+P20815+P24462+Q9HB55); assay: Inhibition of human CYP3A; type: ADME
# Cytochrome P450 2D6 = Cytochrome P450 2D6 (Homo sapiens, UniProt P10635); assay: Inhibition of human CYP2D6; type: ADME
# Cytochrome P450 1A2 = target: T2, Cytochrome P450 1A2 (Homo sapiens, UniProt P05177); assay: Inhibition of human CYP1A2; type: ADME
# T2 sequence (P05177 whole entry): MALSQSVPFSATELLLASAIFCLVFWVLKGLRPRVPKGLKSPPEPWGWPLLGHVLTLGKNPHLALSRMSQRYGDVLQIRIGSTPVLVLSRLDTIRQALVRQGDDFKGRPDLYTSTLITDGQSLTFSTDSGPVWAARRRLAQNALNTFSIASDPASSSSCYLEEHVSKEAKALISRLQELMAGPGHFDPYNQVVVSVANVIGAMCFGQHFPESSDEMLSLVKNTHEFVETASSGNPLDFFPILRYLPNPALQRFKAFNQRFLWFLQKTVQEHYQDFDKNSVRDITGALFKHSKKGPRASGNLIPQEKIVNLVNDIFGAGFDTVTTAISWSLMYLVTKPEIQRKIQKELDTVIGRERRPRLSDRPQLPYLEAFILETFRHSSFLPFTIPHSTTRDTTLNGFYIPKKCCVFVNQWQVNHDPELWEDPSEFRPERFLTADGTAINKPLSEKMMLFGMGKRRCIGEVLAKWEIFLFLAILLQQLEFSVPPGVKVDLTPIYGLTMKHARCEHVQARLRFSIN
# Hepatocyte = assay: Increase in CYP3A4 protein level in human primary hepatocytes at 10 uM by Western blot analysis relative to rifampicin; type: ADME, cell-based
# Method in brief: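 Human primary cultured hepatocytes exposed to 10 µM compound; CYP3A4 protein measured by Western blot relative to rifampicin at 10 µM.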
# T1 sequence (P11712 whole entry): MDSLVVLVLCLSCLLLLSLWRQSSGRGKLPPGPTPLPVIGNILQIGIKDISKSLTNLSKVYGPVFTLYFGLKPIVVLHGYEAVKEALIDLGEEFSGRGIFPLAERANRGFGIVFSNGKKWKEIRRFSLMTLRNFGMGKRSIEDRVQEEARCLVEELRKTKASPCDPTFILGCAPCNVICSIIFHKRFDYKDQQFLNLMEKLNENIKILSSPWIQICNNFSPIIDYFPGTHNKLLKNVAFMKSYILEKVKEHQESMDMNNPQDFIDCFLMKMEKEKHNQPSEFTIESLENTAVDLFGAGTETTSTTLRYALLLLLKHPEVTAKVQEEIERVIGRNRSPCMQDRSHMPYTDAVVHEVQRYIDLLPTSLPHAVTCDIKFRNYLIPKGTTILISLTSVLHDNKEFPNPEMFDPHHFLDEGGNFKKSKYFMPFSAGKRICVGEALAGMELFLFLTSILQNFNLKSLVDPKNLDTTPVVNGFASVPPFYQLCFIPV
# 3',5'-cyclic-AMP phosphodiesterase 4A, sequence (P27815 whole entry, the tested form may be a part): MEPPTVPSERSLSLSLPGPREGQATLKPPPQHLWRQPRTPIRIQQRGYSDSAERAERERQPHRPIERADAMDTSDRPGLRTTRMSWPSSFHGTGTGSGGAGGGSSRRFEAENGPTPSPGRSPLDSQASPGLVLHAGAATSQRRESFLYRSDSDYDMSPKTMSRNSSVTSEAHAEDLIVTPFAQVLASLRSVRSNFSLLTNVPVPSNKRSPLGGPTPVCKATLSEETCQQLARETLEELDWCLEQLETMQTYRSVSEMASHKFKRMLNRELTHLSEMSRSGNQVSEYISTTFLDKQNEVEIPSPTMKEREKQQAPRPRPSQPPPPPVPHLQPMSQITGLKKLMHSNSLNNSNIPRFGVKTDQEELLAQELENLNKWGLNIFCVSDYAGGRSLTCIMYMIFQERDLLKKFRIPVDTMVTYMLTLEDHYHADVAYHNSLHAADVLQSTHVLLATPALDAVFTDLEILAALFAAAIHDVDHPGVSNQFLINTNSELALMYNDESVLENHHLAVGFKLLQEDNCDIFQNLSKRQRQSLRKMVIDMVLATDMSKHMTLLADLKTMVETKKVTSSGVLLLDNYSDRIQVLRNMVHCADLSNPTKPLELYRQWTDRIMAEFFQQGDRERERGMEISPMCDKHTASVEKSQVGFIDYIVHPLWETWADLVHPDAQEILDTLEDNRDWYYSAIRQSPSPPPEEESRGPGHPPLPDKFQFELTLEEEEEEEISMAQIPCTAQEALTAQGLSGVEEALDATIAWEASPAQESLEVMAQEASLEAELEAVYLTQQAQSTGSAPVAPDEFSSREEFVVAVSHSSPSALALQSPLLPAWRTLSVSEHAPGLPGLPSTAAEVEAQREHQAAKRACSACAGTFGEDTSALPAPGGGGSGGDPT
# Cytochrome P450 2D6, sequence (P10635 whole entry): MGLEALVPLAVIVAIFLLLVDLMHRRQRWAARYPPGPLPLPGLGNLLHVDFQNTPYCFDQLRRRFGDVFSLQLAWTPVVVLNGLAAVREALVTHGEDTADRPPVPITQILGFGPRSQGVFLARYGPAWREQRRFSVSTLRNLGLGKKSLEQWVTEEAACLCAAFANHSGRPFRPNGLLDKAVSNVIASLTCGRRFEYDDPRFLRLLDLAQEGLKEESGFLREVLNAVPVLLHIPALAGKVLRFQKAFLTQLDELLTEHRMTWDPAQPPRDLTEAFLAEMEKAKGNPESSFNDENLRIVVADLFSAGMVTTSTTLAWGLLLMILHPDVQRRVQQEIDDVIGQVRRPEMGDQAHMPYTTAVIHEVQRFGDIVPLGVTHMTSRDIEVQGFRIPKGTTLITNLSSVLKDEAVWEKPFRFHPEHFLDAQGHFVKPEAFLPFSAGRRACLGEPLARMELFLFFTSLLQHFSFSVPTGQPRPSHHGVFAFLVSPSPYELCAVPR
smiles,measurement,setting,value
O=C(NC1CC1)c1cn(-c2cccc(C#Cc3ccc[n+]([O-])c3)c2)c2ncccc2c1=O [MK-0873],Ratio IC50,[1],37
same,minimal effective dose,Rattus norvegicus [2],0.3 mg/kg
same,concentration,Plasma [3],828 nM
same,concentration,Brain [4],48 nM
same,pIC50,[5],8.29
same,IC50,Phosphodiesterase 4,0.19 µM
same,pIC50,[6],7.19
same,pIC50,Cytochrome P450 2C9 [7],4.40
same,MED,Rattus norvegicus [8],1 mg/kg
same,concentration,Brain [9],15 nM
same,concentration,Plasma [10],258 nM
Cc1noc(/C(=C/c2cccc(-c3cc(C(C)(C)S(C)(=O)=O)cc4cccnc34)c2)c2ccc(S(C)(=O)=O)cc2)n1,minimal effective dose,Rattus norvegicus [11],0.3 mg/kg
same,concentration,Plasma [3],113 nM
same,concentration,Brain [4],21 nM
same,pIC50,[6],7.64
same,Activity,Rattus norvegicus [12],Active
same,MED,Rattus norvegicus [8],1 mg/kg
same,concentration,Brain [9],5.1 nM
same,concentration,Plasma [10],27 nM
O=C(NC1CC1)c1cn(-c2cccc(-c3ccc([C@@H]4C[C@H]4C(=O)O)c(F)c3)c2)c2ncccc2c1=O,Ratio,Rattus norvegicus [13],100
same,concentration,Plasma [3],12000 nM
same,concentration,Brain [4],290 nM
same,pIC50,[5],9.28
same,IC50,Phosphodiesterase 4,0.55 µM
same,pIC50,[6],6.35
same,pIC50,[14],6.03
same,pIC50,[15],7.28
same,bioavailability,[16],38%
same,clearance,[17],1 mL/min/kg
same,half-life,[18],210 min
same,bioavailability,[19],41%
same,clearance,[20],1.7 mL/min/kg
same,half-life,[21],258 min
same,bioavailability,[22],77%
same,clearance,[23],1.3 mL/min/kg
same,half-life,[24],390 min
same,bioavailability,[25],100%
same,clearance,[26],3.7 mL/min/kg
same,half-life,[27],396 min
same,metabolised,[28],2%
same,metabolised,[29],5%
same,metabolised,[30],20%
same,metabolised,[31],10%
same,metabolised,[32],30%
same,Activity,[33],> 35%
same,minimal effective dose,Rattus norvegicus [34],0.1 mg/kg
same,pIC50,Cytochrome P450 2C9 [35],< 4.00
same,pIC50,CYP3A,< 4.00
same,pIC50,Cytochrome P450 2D6,< 4.00
same,pIC50,Cytochrome P450 1A2,< 4.00
same,Activity,Hepatocyte,23%
same,MED,Rattus norvegicus [8],10 mg/kg
same,concentration,Brain [9],9.2 nM
same,concentration,Plasma [10],390 nM
